Laboratory results as given in ChEMBL document CHEMBL1155278, “3,4-Diaryl-isoxazoles and -imidazoles as potent dual inhibitors of p38alpha mitogen activated protein kinase and casein kinase 1delta” (J Med Chem, 2009).

Columns and labels:
[1] = molecular target: Mitogen-activated protein kinase 8 (Homo sapiens) (UniProt P45983); experiment: Inhibition of JNK1 assessed as residual activity at 0.1 uM by Cherenkov counting relative to control in presence of 20 uM ATP
Procedure, shortened: (§1)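 Single-concentration selectivity screen at 0.1 μM against a panel of 76 protein kinases. Each kinase was run at an ATP level approximating its Km for ATP. Output is mean residual activity as % of the control assay without compound, n = 3 ± SD.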

[2] = molecular target: Ribosomal protein S6 kinase alpha-3 (Homo sapiens) (UniProt P51812); experiment: Inhibition of RSK2 assessed as residual activity at 0.1 uM by Cherenkov counting relative to control in presence of 50 uM ATP
Ribosomal protein S6 kinase alpha-3 (Homo sapiens), sequence (P51812 whole entry): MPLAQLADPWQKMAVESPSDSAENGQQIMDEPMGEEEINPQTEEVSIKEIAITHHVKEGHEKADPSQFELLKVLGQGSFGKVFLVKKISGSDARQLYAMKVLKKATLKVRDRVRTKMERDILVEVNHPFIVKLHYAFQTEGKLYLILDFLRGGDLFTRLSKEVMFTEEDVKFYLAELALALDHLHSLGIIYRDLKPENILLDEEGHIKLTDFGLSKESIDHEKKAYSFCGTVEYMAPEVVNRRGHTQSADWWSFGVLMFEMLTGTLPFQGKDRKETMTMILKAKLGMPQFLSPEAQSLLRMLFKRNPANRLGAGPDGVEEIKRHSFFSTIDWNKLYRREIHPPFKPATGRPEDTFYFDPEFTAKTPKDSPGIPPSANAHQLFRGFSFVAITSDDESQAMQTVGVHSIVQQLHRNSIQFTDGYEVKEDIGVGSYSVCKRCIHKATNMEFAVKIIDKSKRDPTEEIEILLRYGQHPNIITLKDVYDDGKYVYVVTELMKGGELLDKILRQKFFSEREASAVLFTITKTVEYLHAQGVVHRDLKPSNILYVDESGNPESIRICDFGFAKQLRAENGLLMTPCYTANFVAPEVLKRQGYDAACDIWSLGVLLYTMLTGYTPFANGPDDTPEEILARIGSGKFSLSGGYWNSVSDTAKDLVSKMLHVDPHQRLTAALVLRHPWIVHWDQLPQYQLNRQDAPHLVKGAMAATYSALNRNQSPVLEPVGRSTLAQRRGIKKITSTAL
Procedure, shortened: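 Single-concentration screen at 0.1 μM in a 76-kinase panel. ATP for each kinase was set near its Km for ATP. Residual activity is given as a percentage of control assays without compound, mean of n = 3 ± SD.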

[3] = molecular target: Serine/threonine-protein kinase Chk2 (Homo sapiens) (UniProt O96017); experiment: Inhibition of CHK2 assessed as residual activity at 0.1 uM by Cherenkov counting relative to control in presence of 20 uM ATP
Serine/threonine-protein kinase Chk2 (Homo sapiens), sequence (O96017 whole entry): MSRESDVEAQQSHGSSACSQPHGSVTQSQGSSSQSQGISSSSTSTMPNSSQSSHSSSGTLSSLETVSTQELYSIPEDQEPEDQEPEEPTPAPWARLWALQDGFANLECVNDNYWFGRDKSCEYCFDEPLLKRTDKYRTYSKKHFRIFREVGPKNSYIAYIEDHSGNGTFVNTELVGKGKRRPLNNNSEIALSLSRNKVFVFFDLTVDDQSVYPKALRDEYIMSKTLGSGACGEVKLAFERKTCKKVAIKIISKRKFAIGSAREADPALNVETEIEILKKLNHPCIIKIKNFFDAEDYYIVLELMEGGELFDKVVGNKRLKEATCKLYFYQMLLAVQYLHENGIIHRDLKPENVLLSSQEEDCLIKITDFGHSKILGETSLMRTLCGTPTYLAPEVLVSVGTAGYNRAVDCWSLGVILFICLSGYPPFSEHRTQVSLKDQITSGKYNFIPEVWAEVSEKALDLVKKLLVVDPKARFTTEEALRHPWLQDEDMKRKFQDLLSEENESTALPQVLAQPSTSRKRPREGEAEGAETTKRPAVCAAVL
Procedure, shortened: (§2)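 Single-concentration screen at 0.1 µM across a panel of 76 protein kinases. Each kinase was run at an ATP concentration approximating its ATP Km. Results are % mean residual activity versus control assays without compound (n = 3 ± SD).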

[4] = molecular target: T1, Serine/threonine-protein kinase Nek2 (Homo sapiens) (UniProt P51955); experiment: Inhibition of NEK2a assessed as residual activity at 0.1 uM by Cherenkov counting relative to control in presence of 50 uM ATP; procedure, shortened: as §1
T1 sequence (whole entry): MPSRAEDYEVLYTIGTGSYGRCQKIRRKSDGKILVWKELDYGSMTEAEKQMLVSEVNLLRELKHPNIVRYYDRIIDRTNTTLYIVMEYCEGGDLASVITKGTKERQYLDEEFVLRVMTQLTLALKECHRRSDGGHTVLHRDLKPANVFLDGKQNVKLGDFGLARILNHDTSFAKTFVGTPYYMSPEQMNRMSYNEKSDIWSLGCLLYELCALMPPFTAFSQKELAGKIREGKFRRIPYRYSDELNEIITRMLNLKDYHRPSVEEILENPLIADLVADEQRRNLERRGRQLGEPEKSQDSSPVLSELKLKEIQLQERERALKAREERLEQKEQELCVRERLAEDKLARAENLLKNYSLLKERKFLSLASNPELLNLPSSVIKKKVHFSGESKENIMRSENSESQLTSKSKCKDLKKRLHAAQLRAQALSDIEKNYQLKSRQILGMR

[5] = molecular target: T2, Inhibitor of nuclear factor kappa-B kinase subunit beta (Homo sapiens) (UniProt O14920); experiment: Inhibition of IKK-beta assessed as residual activity at 0.1 uM by Cherenkov counting relative to control in presence of 5 uM ATP; procedure, shortened: as §2
T2 sequence (whole entry): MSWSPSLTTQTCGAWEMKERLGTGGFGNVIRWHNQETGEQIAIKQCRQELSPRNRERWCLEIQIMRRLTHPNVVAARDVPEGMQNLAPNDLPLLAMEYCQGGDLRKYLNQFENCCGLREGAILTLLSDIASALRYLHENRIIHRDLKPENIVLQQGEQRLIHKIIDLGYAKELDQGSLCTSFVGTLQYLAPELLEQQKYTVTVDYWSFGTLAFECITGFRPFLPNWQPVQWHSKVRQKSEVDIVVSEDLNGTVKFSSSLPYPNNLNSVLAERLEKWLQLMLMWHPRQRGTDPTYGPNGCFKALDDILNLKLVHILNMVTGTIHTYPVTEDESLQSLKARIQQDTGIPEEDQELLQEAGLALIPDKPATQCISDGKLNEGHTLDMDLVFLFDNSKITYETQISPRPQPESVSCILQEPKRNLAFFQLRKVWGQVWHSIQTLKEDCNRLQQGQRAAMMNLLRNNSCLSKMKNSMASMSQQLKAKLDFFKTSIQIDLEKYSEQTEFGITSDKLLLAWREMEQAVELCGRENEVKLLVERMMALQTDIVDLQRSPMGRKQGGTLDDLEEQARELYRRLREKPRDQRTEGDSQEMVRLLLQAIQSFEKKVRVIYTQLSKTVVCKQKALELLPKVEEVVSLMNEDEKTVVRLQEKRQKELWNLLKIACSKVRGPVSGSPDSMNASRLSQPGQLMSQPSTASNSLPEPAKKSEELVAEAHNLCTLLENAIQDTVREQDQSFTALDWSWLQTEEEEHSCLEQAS

[6] = molecular target: Serine/threonine-protein kinase pim-2 (Homo sapiens) (UniProt Q9P1W9); experiment: Inhibition of PIM2 assessed as residual activity at 0.1 uM by Cherenkov counting relative to control in presence of 5 uM ATP; procedure, shortened: as §1
Serine/threonine-protein kinase pim-2 (Homo sapiens), sequence (Q9P1W9 whole entry, looked up): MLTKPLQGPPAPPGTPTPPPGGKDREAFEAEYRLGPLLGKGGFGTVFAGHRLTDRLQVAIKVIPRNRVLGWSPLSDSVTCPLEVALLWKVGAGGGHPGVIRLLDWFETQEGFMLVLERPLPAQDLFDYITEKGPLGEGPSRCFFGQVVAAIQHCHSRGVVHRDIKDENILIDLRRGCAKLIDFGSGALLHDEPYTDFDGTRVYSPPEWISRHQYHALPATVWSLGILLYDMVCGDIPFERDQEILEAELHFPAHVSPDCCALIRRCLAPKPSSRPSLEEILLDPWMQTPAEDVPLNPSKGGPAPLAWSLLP

[7] = molecular target: MAP kinase-activated protein kinase 3 (Homo sapiens) (UniProt Q16644); experiment: Inhibition of MAPKAPK3 assessed as residual activity at 10 uM by Cherenkov counting relative to control
MAP kinase-activated protein kinase 3 (Homo sapiens), sequence (Q16644 whole entry, looked up): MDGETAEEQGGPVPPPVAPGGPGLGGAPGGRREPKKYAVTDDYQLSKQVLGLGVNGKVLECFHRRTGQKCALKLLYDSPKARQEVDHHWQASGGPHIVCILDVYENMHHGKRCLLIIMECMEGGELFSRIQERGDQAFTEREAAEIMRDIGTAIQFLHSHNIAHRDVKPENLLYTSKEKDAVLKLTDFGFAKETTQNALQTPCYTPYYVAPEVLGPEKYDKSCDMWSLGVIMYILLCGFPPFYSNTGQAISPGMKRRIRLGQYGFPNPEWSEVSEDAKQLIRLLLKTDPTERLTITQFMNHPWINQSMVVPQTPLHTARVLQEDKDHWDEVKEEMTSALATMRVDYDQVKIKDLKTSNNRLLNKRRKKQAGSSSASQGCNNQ

[8] = molecular target: Calcium/calmodulin-dependent protein kinase type 1 (Homo sapiens) (UniProt Q14012); experiment: Inhibition of CAMK1 assessed as residual activity at 10 uM by Cherenkov counting relative to control in presence of 50 uM ATP
Calcium/calmodulin-dependent protein kinase type 1 (Homo sapiens), sequence (Q14012 whole entry, looked up): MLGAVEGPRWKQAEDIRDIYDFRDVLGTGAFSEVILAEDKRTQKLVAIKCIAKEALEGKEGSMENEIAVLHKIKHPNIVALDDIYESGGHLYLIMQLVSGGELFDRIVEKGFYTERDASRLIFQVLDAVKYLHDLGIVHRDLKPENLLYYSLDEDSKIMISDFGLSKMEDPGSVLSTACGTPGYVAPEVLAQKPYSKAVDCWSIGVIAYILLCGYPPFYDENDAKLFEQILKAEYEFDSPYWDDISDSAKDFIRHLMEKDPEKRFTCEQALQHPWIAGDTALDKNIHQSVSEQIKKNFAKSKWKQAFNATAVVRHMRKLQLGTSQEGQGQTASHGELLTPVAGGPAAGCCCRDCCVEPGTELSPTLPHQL
Procedure, shortened: (§3)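 Single-point profiling at 10 µM in a panel of 78 protein kinases. Kinase activity is expressed as a percentage relative to control assays without compound.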

[9] = Inhibition of CK2 assessed as residual activity at 10 uM by Cherenkov counting relative to control in presence of 5 uM ATP; procedure, shortened: as §3
[10] = molecular target: T3, Serine/threonine-protein kinase 3 (Homo sapiens) (UniProt Q13188); experiment: Inhibition of MST2 assessed as residual activity at 10 uM by Cherenkov counting relative to control in presence of 20 uM ATP
T3 sequence (whole entry): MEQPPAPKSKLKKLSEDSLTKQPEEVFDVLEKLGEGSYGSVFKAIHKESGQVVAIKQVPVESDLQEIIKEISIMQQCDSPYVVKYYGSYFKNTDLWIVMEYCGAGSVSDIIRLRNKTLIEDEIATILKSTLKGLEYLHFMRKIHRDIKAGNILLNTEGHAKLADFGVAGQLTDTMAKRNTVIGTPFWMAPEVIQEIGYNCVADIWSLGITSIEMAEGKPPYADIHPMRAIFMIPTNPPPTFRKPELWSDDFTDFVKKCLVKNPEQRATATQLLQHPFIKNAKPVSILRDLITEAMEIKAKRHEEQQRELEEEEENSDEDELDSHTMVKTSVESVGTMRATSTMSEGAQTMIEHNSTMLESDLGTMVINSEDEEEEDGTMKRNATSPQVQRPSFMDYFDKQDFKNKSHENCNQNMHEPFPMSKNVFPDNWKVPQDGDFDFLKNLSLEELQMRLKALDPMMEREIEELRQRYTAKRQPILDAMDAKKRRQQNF

[11] = molecular target: Tyrosine-protein kinase Yes (Homo sapiens) (UniProt P07947); experiment: Inhibition of YES1 assessed as residual activity at 10 uM by Cherenkov counting relative to control in presence of 20 uM ATP
Tyrosine-protein kinase Yes (Homo sapiens), sequence (P07947 2-543 limits assumed): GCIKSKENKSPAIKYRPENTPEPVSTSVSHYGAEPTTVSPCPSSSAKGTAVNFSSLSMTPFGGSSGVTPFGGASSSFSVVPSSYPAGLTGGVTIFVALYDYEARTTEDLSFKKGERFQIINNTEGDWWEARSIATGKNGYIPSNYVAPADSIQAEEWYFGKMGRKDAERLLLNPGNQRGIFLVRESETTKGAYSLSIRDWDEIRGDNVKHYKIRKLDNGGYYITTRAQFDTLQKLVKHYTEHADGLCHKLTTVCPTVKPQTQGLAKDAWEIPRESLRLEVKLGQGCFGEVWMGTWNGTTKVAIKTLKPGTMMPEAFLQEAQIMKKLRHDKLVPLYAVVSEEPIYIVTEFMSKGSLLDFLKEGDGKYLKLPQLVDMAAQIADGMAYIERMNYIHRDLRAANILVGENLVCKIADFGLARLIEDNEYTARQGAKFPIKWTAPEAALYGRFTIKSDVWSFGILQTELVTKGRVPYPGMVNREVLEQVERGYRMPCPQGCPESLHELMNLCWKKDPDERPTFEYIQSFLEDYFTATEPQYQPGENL
Procedure, shortened: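 Single-concentration profiling at 10 μM in a 78-kinase panel. Kinase activity is expressed as a percentage of control assays run without compound.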

Mitogen-activated protein kinase 8 (Homo sapiens), sequence (P45983 whole entry): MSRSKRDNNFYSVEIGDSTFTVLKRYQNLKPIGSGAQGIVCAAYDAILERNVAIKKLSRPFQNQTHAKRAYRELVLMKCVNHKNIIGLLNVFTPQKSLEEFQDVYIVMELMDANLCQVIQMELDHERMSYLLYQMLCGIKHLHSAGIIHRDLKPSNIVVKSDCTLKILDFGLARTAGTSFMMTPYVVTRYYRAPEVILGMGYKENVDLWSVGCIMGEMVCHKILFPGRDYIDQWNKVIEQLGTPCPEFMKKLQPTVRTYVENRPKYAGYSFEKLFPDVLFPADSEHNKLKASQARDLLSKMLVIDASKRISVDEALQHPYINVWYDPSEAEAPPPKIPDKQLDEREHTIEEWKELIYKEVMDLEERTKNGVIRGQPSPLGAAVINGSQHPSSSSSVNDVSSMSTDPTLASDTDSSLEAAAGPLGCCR

Row | SMILES | Activity [1] | Activity [2] | Activity [3] | Activity [4] | Activity [5] | Activity [6] | Activity [7] | Activity [8] | Activity [9] | Activity [10] | Activity [11]
1 | COc1ccc(/C=C/C(=O)Nc2cc(-c3[nH]c(SC)nc3-c3ccc(F)cc3)ccn2)c(OC)c1 | 90% | 86% | 79% | 91% | 84% | 87% |  |  |  |  | 
2 | COc1ccc(/C=C/C(=O)Nc2cc(-c3[nH]c([S+](C)[O-])nc3-c3ccc(F)cc3)ccn2)c(OC)c1 (configuration not stated) | 53% | 94% | 85% | 92% | 87% | 101% |  |  |  |  | 
3 | CC(C)c1noc(-c2ccc(F)cc2)c1-c1ccncc1 |  |  |  |  |  |  | 113% | 76% | 95% | 95% | 101%
4 | CC(C)c1onc(-c2ccc(F)cc2)c1-c1ccncc1 |  |  |  |  |  |  | 104% | 75% | 96% | 95% | 82%
